PLC-beta3 inh: PLC-beta3 (human) inhibition, primary screen; Q01970; Purified PLC-beta3, fluorogenic substrate, fluorescence; inhibition, % at 12.2 µM; 0.18% of 370,000 active; in the data active = inhibition above about 11%
DDE Tn6 FP inh: inhibitors of Tn6 peptide binding to human fibrin DD(E). P02675. Fibrin DD(E) TRITC-Tn6 fluorescence polarization displacement. inhibition, % at 8.3 µM. 0.21% of 370,000 active;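 active = inhibition above a per-campaign cutoff: mean of compounds within control limits plus 3 SD, cut at about 15% in these data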
Target sequence (P02675 whole entry, looked up): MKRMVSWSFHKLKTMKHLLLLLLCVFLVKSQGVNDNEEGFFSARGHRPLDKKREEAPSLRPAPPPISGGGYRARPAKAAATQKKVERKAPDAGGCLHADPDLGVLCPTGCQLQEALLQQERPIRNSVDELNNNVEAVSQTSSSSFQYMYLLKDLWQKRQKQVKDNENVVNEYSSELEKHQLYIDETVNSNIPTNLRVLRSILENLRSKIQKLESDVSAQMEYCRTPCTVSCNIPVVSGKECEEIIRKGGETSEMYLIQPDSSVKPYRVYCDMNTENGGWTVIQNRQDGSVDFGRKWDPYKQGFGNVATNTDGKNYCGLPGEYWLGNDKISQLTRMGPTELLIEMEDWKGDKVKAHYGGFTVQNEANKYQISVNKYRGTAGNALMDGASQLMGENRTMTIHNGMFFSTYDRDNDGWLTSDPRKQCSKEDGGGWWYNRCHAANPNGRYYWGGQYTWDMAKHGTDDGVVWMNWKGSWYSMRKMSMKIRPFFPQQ
CendR NRP1 mod: NRP-1/CendR interaction modulation. 0.85% of 360,000 active. inhibition, % at 25 µM. O14786. AID 602438. FAM-RPARPAR peptide binding to NRP-1, fluorescence polarization;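 active = inhibition or corrected inhibition above about 18%, plus a signal ratio from 0.5 to 1.5, limit read from the data, passing the limit was not always enough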
PLCg1 inh: blocks human PLC-gamma1 enzyme activity; purified PLC-gamma1, fluorogenic substrate, fluorescence; AID 720700; P19174; 0.84% of 370,000 active; inhibition, % at 12.2 µM; in the data active = inhibition above about 9.5%
proKLK7 act: activators of human kallikrein-7 zymogen; 0.9% of 370,000 active; AID 652039; activation, % at 7 µM; purified proKLK7, EDANS-DABCYL substrate fluorescence; 100% is mature enzyme control, 0% vehicle; P49862;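 active = activation above the mean of all tested compounds plus 3 SD, computed per campaign excluding outliers beyond control limits, cut at about 13% in these data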
DDE Tn7 FP inh: DD(E)-Tn7 binding inhibition, primary FP screen; P02675; FP displacement of FITC-Tn7 peptide from fibrin DD(E); 0% = median of compound wells per plate; inhibition, % at 8.3 µM; 0.13% of 370,000 active; AID 720508;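 active = inhibition above the mean of compounds falling within the control limits plus 3 SD of them, cut at about 14% in these data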
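Test system – human fibrin DD(E) · Times – 10 min preincubation, 3 h with tracer, room temperature · Detection – fluorescence polarization of the labelled Tn7 tracer · Measure – percent inhibition normalized to high-control wells · Benchmarks – high control wells with 10 µM unlabelled Aha-Tn7 peptide (full inhibition) · Repeats – singlicate testing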
Each line names hits and unclear results; the compound was inactive in the other large screens. In the library only some 3% were active in any assay of this set; here they are far more common.

CN1C(=O)c2cc(NC(=O)C3CCCCC3)ccc2OC[C@H]2O[C@@H](CC(=O)NC3CCCC3)CC[C@H]21	none (no result: CendR NRP1 mod)
CC(=O)c1cn(CC(=O)NCC2CCCO2)c2ccccc12 (stereo unspecified)	CendR NRP1 mod 20
Cc1ccc(CN[C@@H]2CC[C@@]34CCCN3C(=O)CCC[C@H]4C2)cc1	none (no result: CendR NRP1 mod, proKLK7 act)
Cc1c(C)c2c(OCC(=O)NCc3ccco3)cc3c(c2oc1=O)CCC(C)(C)O3	none
COc1cccc(CN[C@@H]2CC[C@@]34CCCN3C(=O)CCC[C@H]4C2)c1	none (no result: CendR NRP1 mod, proKLK7 act)
CCCNC(=O)c1nn2c(C(F)(F)F)cc(-c3ccccc3)nc2c1Cl	none
Cc1c(CC(=O)O)c(=O)oc2cc3occ(-c4ccccc4)c3cc12	CendR NRP1 mod 43.5
CC(=O)N1C[C@@H](CO)[C@@H]2C[C@H]1c1ccccc1N2C	none (no result: CendR NRP1 mod)
CN1CCN(S(=O)(=O)c2ccc(NC(=O)c3cccs3)cc2)CC1	CendR NRP1 mod 21.9
CCC(C)[C@H](NC(=O)Nc1ccccc1F)C(=O)OC (stereo partly specified)	CendR NRP1 mod 21.8
Cc1cccc(Oc2sc(C(=O)c3ccccc3)c(N)c2C#N)c1	CendR NRP1 mod 30.8
OCCOCCn1c(C(CO)Nc2nc(-c3cccc(Br)c3)cs2)nc2ccccc21 (stereo unspecified)	CendR NRP1 mod 23
Cc1ccc(NC=C(S(=O)(=O)c2ccccc2)S(=O)(=O)c2ccccc2)cc1	CendR NRP1 mod 28.6
COC(=O)C1=C(C)N(CCCC(=O)O)C(=O)NC1c1ccc(-c2ccccc2)cc1 (stereo unspecified)	CendR NRP1 mod 30
Cc1ccc(-c2cccc(C3CC=CC4C3C(=O)N(Cc3ccccc3)C4c3cc(C)ccc3F)c2)cc1 (stereo unspecified)	CendR NRP1 mod 30
O=C(OCC#CCSc1nnc(-c2cccc3ncccc23)o1)c1ccc(F)cc1	none (no result: CendR NRP1 mod, proKLK7 act)
Clc1ccc(-c2cn3cccnc3n2)cc1Cl	none
NC(=S)N/N=C/c1cc([N+](=O)[O-])ccc1OCCOc1ccccc1	CendR NRP1 mod 25
COC(=O)[C@]12C[C@H](CC(=O)N3CCN(C(=O)c4ccco4)CC3)C(=O)N(CCc3ccc(OC)c(OC)c3)C1=C[C@H](C(C)C)O[C@@H]2C1CC1	none (no result: CendR NRP1 mod)
COc1ccc(CN2C(=O)c3ccccc3C2=O)cc1C(=O)Nc1ccccc1N1CCOCC1	CendR NRP1 mod 32.3
CCC1(c2ccccc2)NC(=O)N(CC(=O)Nc2ccccc2C(=O)N2CCCCC2)C1=O (stereo unspecified)	CendR NRP1 mod 21
Cc1ccc(NS(=O)(=O)Cc2ccccc2)nc1	CendR NRP1 mod 26
O=C(OC12CCCN(C1)/C(=C/c1cccc(Cl)c1)C2)c1ccc(F)cc1 (stereo unspecified)	none (no result: CendR NRP1 mod)
CN(C)c1ccc(C2Nc3ccccc3C(=O)N2CCN2CCNC2=O)cc1 (stereo unspecified)	none
N/C(=N\OC(=O)/C=C/c1ccccc1)c1ccccn1	none
Cc1nc(SCC(=O)Nc2c(C)n(C)n(-c3ccccc3)c2=O)nc(C)c1C	none
COC(=O)c1sc(N)c(C(=O)OC)c1CSc1nnc(-c2ccccc2Cl)n1C	none
N#Cc1c(Nc2ccccc2)sc(C(=O)c2ccccc2)c1N	none
CN1C(=O)C(c2cn(C)c3ccccc23)(c2cn(C)c3ccccc23)c2cc(F)ccc21	none
Cc1ccc(CN2C(=O)c3ccccc3C2C(=O)NCC2CCCO2)cc1 (stereo unspecified)	none
CCN1C(=O)CC(N2CCC(C(=O)N3CCOCC3)CC2)C1=O (stereo unspecified)	DDE Tn7 FP inh 16
O=C(C1CCN(S(=O)(=O)c2ccc(Br)s2)CC1)N1CCc2ccccc21	CendR NRP1 mod 43 (no result: PLC-beta3 inh, DDE Tn6 FP inh, PLCg1 inh, proKLK7 act, DDE Tn7 FP inh)
COC(=O)[C@]12C[C@H](CC(=O)N3CCN(C(=O)C4CC4)CC3)C(=O)N(CCc3ccc(OC)c(OC)c3)C1=C[C@H](COCc1ccccc1)O[C@@H]2C	none (no result: CendR NRP1 mod)

Source: PubChem
